# In ChEMBL document CHEMBL4257575, “Discovery of Novel Flavonoid Dimers To Reverse Multidrug Resistance Protein 1 (MRP1, ABCC1) Mediated Drug Resistance in Cancers Using a High Throughput Platform with "Click Chemistry"” (J Med Chem, 2018):
# Target: Multidrug resistance-associated protein 1 (Homo sapiens, UniProt P33527)
# Test: Inhibition of MRP1 in human 2008/MRP1 cells assessed as potentiation of doxorubicin-induced cytotoxicity by measuring cell survival at 2 uM after 5 days by MTS assay relative to control
# Format: cell-based
# Settings: 120 h
# In short: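 2008/MRP1 cells (retroviral human MRP1 transfectant; RPMI 1640, 10% FBS) at 4,000 per well, with 100 nM doxorubicin plus crude, unpurified click products in DMSO: 2 µM in the primary screen, 1 µM in the secondary. Incubated 5 days at 37 °C. MTS/PMS added for 2 h at 37 °C, absorbance read at 490 nm. % survival is relative to wells without DOX or product. Run in triplicate, at least three experiments.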
# Chain of Multidrug resistance-associated protein 1 (P33527 whole entry): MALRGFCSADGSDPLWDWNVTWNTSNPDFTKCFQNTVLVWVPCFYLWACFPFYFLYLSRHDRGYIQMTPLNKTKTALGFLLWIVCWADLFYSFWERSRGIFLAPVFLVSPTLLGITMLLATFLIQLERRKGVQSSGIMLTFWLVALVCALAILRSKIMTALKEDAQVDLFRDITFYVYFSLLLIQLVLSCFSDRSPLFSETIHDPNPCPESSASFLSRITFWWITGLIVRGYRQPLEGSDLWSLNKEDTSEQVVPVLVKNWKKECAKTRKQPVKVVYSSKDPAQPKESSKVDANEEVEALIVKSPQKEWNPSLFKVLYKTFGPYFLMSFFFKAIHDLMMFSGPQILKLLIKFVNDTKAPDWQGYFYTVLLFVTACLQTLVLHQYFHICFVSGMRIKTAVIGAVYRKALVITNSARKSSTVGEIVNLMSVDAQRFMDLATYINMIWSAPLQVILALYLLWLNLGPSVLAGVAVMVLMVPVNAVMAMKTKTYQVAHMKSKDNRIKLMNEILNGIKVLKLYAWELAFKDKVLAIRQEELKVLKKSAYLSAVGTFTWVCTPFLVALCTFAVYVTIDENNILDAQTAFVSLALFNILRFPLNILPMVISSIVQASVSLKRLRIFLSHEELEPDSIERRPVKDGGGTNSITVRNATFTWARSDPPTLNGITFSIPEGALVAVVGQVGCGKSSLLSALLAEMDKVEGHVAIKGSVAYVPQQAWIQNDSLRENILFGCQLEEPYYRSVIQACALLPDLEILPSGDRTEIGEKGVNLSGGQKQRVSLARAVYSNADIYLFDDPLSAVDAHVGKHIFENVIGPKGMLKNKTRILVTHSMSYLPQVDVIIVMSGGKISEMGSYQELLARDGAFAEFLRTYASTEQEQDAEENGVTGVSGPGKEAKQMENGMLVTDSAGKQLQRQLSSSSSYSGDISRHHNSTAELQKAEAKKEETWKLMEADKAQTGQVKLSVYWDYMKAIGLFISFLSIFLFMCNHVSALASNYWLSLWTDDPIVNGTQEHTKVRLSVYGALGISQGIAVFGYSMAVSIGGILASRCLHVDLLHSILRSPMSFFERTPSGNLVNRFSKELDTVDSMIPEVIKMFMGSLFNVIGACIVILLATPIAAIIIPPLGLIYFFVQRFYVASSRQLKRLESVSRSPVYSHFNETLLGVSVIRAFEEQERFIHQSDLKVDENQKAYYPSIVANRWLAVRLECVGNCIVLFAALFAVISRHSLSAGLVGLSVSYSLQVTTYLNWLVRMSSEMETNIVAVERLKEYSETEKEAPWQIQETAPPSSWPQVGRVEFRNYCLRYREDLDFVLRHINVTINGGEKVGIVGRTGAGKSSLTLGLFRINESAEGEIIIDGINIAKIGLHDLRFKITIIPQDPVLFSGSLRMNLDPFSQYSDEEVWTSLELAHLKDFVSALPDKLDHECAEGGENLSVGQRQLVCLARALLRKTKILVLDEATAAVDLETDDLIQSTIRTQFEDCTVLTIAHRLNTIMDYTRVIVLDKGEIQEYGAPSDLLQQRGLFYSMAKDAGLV
row,Structure (SMILES),Survival [%]
1,Cc1ccc(O)c(C(=O)/C=C/c2ccc(OCCCCc3cn(CCOCCOc4ccc(-c5cc(=O)c6cc(F)ccc6o5)cc4)nn3)cc2)c1,82
2,C#CCCCCOc1ccc(C=O)cc1,86
3,COc1cccc(COc2c(-c3ccc(OCCOCCn4cc(CCCOc5ccc(-c6nc7ccccc7c(=O)[nH]6)cc5)nn4)cc3)oc3ccccc3c2=O)c1,67
4,O=c1cc(-c2ccccc2)oc2cc(OCCCCc3cn(CCOCCOc4ccc5c(=O)cc(-c6ccccc6)oc5c4)nn3)ccc12,53
5,Cc1ccc(O)c(C(=O)/C=C/c2ccc(OCCCCc3cn(CCOCCOc4cccc(-c5oc6ccccc6c(=O)c5OCc5ccccc5)c4)nn3)cc2)c1,78
6,CN(CCN(C)Cc1cn(CCOCCOc2ccc(-c3cc(=O)c4cc(F)ccc4o3)cc2)nn1)Cc1cn(CCOCCOc2ccc(-c3cc(=O)c4cc(F)ccc4o3)cc2)nn1,73
7,Cc1ccc(C(=O)/C=C/c2ccc(OCCCCc3cn(CCOCCOc4ccc(-c5cc(=O)c6ccccc6o5)cc4)nn3)cc2)c(O)c1,57
8,O=Cc1ccc(OCCCCc2cn(CCOCCOc3cccc(-c4oc5ccccc5c(=O)c4OCc4ccccc4)c3)nn2)cc1,82
9,O=c1cc(-c2ccc(OCCOCCn3cc(-c4cccc(-c5cn(CCOCCOc6ccc(-c7cc(=O)c8cc(F)ccc8o7)cc6)nn5)c4)nn3)cc2)oc2ccc(F)cc12,74
10,COc1cccc(COc2c(-c3ccc(OCCOCCn4cc(CN(CCOc5ccc6c(=O)cc(-c7ccccc7)oc6c5)Cc5ccccc5)nn4)cc3)oc3ccccc3c2=O)c1,79
11,O=c1cc(-c2ccc(OCCOCCOCCn3cc(CN(Cc4ccccc4)Cc4cn(CCOCCOCCOc5ccc(-c6cc(=O)c7cc(F)ccc7o6)cc5)nn4)nn3)cc2)oc2ccc(F)cc12,54
12,COc1cccc(COc2c(-c3ccc(OCCOCCN=[N+]=[N-])cc3)oc3ccccc3c2=O)c1,57
13,O=c1c(OCc2ccccc2)c(-c2ccc(OCCOCCn3cc(-c4cccc(-c5cn(CCOCCOc6ccc(-c7oc8ccccc8c(=O)c7OCc7ccccc7)cc6)nn5)c4)nn3)cc2)oc2ccccc12,87
14,O=Cc1ccc(OCCCCc2cn(CCOCCOCCOc3ccc(-c4cc(=O)c5cc(F)ccc5o4)cc3)nn2)cc1,74
15,COc1cccc(COc2c(-c3ccc(OCCOCCn4cc(CNc5ccccc5)nn4)cc3)oc3ccccc3c2=O)c1,89
16,COc1cccc(COc2c(-c3ccc(OCCCCc4cn(CCOCCOc5ccc(-c6cc(=O)c7cc(F)ccc7o6)cc5)nn4)cc3)oc3ccccc3c2=O)c1,65
17,O=c1cc(-c2ccc(OCCOCCOCCn3cc(CN4CCN(Cc5cn(CCOCCOCCOc6ccc(-c7cc(=O)c8ccccc8o7)cc6)nn5)CC4)nn3)cc2)oc2ccccc12,100
18,CCc1ccc(O)c(C(=O)/C=C/c2ccc(OCCCCc3cn(CCOc4cccc5c(=O)cc(-c6ccccc6)oc45)nn3)cc2)c1,86
19,O=c1cc(-c2ccccc2)oc2cc(OCCOCCn3cc(CN(Cc4ccccc4)Cc4cn(CCOCCOc5ccc6oc(-c7ccccc7)cc(=O)c6c5)nn4)nn3)ccc12,76
20,[N-]=[N+]=NCCOc1ccc2c(=O)cc(-c3ccccc3)oc2c1,79
21,O=c1cc(-c2ccc(OCCOCCOCCn3cc(CCCCOc4ccc5c(=O)cc(-c6ccccc6)oc5c4)nn3)cc2)oc2ccccc12,57
22,Cc1ccc(O)c(C(=O)/C=C/c2ccc(OCCCCc3cn(CCOc4cccc5c(=O)cc(-c6ccccc6)oc45)nn3)cc2)c1,77
23,COc1cccc(COc2c(-c3ccc(OCCOCCn4cc(CCCCOc5ccc(-c6cc(=O)c7cc(C)ccc7o6)cc5)nn4)cc3)oc3ccccc3c2=O)c1,78

row,Structure (SMILES),Survival [%]
1,Cc1ccc(C(=O)/C=C/c2ccc(OCCCCc3cn(CCOCCOc4cccc(-c5oc6ccccc6c(=O)c5OCc5ccccc5)c4)nn3)cc2)c(O)c1,79
2,O=c1c(OCc2ccccc2)c(-c2cccc(OCCOCCn3cc(CN(Cc4ccccc4)Cc4cn(CCOCCOc5cccc(-c6oc7ccccc7c(=O)c6OCc6ccccc6)c5)nn4)nn3)c2)oc2ccccc12,87
3,C#CCCCCOc1ccc2c(=O)cc(-c3ccccc3)oc2c1,99
4,Cc1ccc2oc(-c3ccc(OCCOCCOCCn4cc(CN(Cc5ccccc5)Cc5cn(CCOCCOCCOc6ccc(-c7cc(=O)c8cc(C)ccc8o7)cc6)nn5)nn4)cc3)cc(=O)c2c1,52
5,O=C(/C=C/c1ccc(OCCCCc2cn(CCOCCOc3ccc(-c4oc5ccccc5c(=O)c4OCc4ccccc4)cc3)nn2)cc1)c1ccccc1O,72
6,CCc1ccc(O)c(C(=O)/C=C/c2ccc(OCCCCc3cn(CCOCCOCCOc4ccc(-c5cc(=O)c6cc(C)ccc6o5)cc4)nn3)cc2)c1,63
7,CN(CCN(C)Cc1cn(CCOCCOc2ccc3oc(-c4ccccc4)cc(=O)c3c2)nn1)Cc1cn(CCOCCOc2ccc3c(=O)cc(-c4ccccc4)oc3c2)nn1,99
8,O=c1[nH]c(-c2ccc(OCCCc3cn(CCOCCOc4cccc(-c5oc6ccccc6c(=O)c5OCc5ccccc5)c4)nn3)cc2)nc2ccccc12,67
9,[N-]=[N+]=NCCOCCOc1cccc(-c2oc3ccccc3c(=O)c2OCc2ccccc2)c1,86
10,O=c1cc(-c2ccc(OCCOCCn3cc(CNc4ccccc4)nn3)cc2)oc2ccccc12,90
11,Cc1ccc(O)c(C(=O)/C=C/c2ccc(OCCCCc3cn(CCOCCOc4ccc(-c5oc6ccccc6c(=O)c5OCc5ccccc5)cc4)nn3)cc2)c1,68
12,O=c1cc(-c2ccccc2)oc2cc(OCCn3cc(CN4CCN(Cc5cn(CCOc6ccc7occ(-c8ccccc8)c(=O)c7c6)nn5)CC4)nn3)ccc12,93
13,O=c1cc(-c2ccccc2)oc2cc(OCCOCCn3cc(CNc4ccccc4)nn3)ccc12,88
14,O=c1cc(-c2ccc(OCCOCCOCCn3cc(-c4cccc(-c5cn(CCOCCOCCOc6ccc(-c7cc(=O)c8ccccc8o7)cc6)nn5)c4)nn3)cc2)oc2ccccc12,85
15,CCc1ccc(O)c(C(=O)/C=C/c2ccc(OCCCCc3cn(CCOCCOc4ccc(-c5oc6ccccc6c(=O)c5OCc5cccc(OC)c5)cc4)nn3)cc2)c1,76
16,O=c1cc(-c2ccccc2)oc2cc(OCCOCCOCCn3cc(-c4ccc(-c5cn(CCOCCOCCOc6ccc7c(=O)cc(-c8ccccc8)oc7c6)nn5)cc4)nn3)ccc12,88
17,COCOc1cc(OCc2ccccc2)c2c(=O)cc(-c3ccc(OCCCc4cn(CCOc5cccc6c(=O)cc(-c7ccccc7)oc56)nn4)cc3)oc2c1,81
18,COCOc1cc(OCc2ccccc2)c2c(=O)cc(-c3ccc(OCCCc4cn(CCOCCOCCOc5ccc(-c6cc(=O)c7ccccc7o6)cc5)nn4)cc3)oc2c1,66
19,CCc1ccc(O)c(C(=O)/C=C/c2ccc(OCCCCc3cn(CCOCCOc4ccc5c(=O)cc(-c6ccccc6)oc5c4)nn3)cc2)c1,68
20,Cc1ccc(C(=O)/C=C/c2ccc(OCCCCc3cn(CCOCCOCCOc4ccc5c(=O)cc(-c6ccccc6)oc5c4)nn3)cc2)c(O)c1,72
21,COCOc1cc(OCc2ccccc2)c2c(=O)cc(-c3ccc(OCCCc4cn(CCOCCOc5cccc(-c6oc7ccccc7c(=O)c6OCc6ccccc6)c5)nn4)cc3)oc2c1,74
22,O=c1cc(-c2ccc(OCCCc3cn(CCOCCOCCOc4ccc(-c5oc6ccccc6c(=O)c5OCc5ccccc5)cc4)nn3)cc2)oc2ccc(F)cc12,75
23,COc1cccc(COc2c(-c3ccc(OCCOCCn4cc(CCN5C(=O)c6ccccc6C5=O)nn4)cc3)oc3ccccc3c2=O)c1,75
